Screening results (PubChem BioAssay)
OXTR potentiator: human OXTR potentiation; activation, % at 3 µM; actives 0.061% (n = 320,000); CHO-OTR cells, Fluo-8 calcium fluorescence, potentiator mode; 0% = oxytocin EC15, 100% = EC100; AID 2445;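 active = activation above that plate's cutoff, the mean activation of tested compounds plus 3 SD, cut at about 6.6% in these data, passing the limit was not always enough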
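System: human OTR in CHO cells; Also added: sub-maximal oxytocin, roughly EC15; Timing: compound 6 min at room temperature before oxytocin, 100 s read; Technique: Fluo-8 intracellular calcium fluorescence, ex 470-495, em 515-575 nm; Controls: oxytocin EC15 low and EC100 high; Replication: singlicate.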
TRPN1 ag: zebrafish TRPN1 (NompC) channel agonism; HEK293 zebrafish TRPN1-YFP, Fluo-8 calcium fluorescence; 100% = response to 87 µM carbachol; activation, % at 3 µM; actives 0.18% (n = 220,000); AID 1424;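 active = activation above its plate's cutoff, the mean activation of test wells on that plate plus 3 SD, cut at about 19% in these data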
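Material – zebrafish TRPN1-YFP in HEK293 cells · Doses – 3 µM single point · Schedule – dye 1 h 37 °C plus 30 min RT · Signal – Fluo-8 calcium fluorescence, excitation 470-495 nm, emission 515-575 nm · Read-out – % activation versus carbachol response · Control set – carbachol high, DMSO low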
OXTR agonist: activates the human oxytocin receptor | P30559 | CHO-OTR cells, Fluo-8 calcium fluorescence; normalized: DMSO 0%, oxytocin 100% | activation, % at 3 µM | actives 0.32% (n = 320,000) | AID 2435;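 active = activation above the mean of all tested compounds plus 3 SD, cutoff set per screening run, cut at about 20% in these data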;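 note: peak over basal fluorescence ratio from a 100 s FLIPR kinetic read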
TRPML3 agonist: human mucolipin-3 channel agonism; Q8TDD5; HEK293 TRPML3-YFP, Fluo-8 calcium fluorescence; 100% = the carbachol control signal; activation, % at 3 µM; actives 0.29% (n = 220,000); AID 1448;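 active = activation above its plate's cutoff, the mean activation of the plate's test wells plus 3 SD, cut at about 12% in these data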
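Test system: TRPML3-YFP stable HEK293 cells. Doses: single point at 3 µM. Incubation: dye loading 1 h 37 °C then 30 min ambient, 125 s read. Signal: Fluo-8 calcium dye fluorescence, ex 470-495, em 515-575 nm. Measure: percent activation from peak-to-basal fluorescence ratio, scaled between DMSO and carbachol.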
V1R ag counter: V1a receptor agonism, counter-screen for OXTR agonists; P37288; CHO-V1R cells, Fluo-8 calcium fluorescence, agonist mode; 0% DMSO, 100% 3 nM vasopressin; activation, % at 3 µM; actives 0.25% (n = 320,000); AID 2797;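 active = activation above the mean activation of all tested compounds plus 3 SD, per screening run, cut at about 20% in these data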;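 note: signal is peak over basal fluorescence ratio across a 100 second FLIPR read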
Target sequence (P37288 whole entry, looked up): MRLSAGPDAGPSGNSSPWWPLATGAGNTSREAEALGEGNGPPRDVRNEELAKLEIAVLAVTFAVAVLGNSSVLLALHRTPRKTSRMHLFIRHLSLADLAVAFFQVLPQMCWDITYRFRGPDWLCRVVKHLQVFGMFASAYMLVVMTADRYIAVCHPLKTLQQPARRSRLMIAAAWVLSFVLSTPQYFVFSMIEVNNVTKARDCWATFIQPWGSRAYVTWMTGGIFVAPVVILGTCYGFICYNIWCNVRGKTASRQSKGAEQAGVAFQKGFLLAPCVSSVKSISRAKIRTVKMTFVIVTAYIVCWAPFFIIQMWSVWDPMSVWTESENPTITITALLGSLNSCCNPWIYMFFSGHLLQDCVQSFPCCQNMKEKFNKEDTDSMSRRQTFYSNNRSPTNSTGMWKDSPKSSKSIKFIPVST
OXTR ag confirm: human OXTR agonism, confirmation. shares compounds with OXTR agonist. actives 20% (n = 390). CHO-OTR cells, Fluo-8 calcium fluorescence, agonist. activation, % at 3 µM. AID 434963;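 active = mean activation above about 20% derived from the earlier single-dose screen, limit read from the data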;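 note: peak over minimum fluorescence ratio per well during a 100 second FLIPR read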
V1R ag counter 3x: counter-screen for oxytocin receptor agonists: V1a receptor agonists; shares compounds with OXTR agonist; CHO-V1R cells, Fluo-8 calcium fluorescence, agonist; activation, % at 3 µM; actives 10% (n = 390); AID 434991;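 active = mean activation over triplicate exceeds the hit threshold set in the earlier primary screen, cut at about 20% in these data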;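 note: peak over basal fluorescence ratio within a 100 second read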
Hits are given with their value; - = inactive; . = not tested or not shown. Compounds with a hit are over-represented: about 0.55% of the library has one in this group of screens.

SMILES	OXTR potentiator	TRPN1 ag	OXTR agonist	TRPML3 agonist	V1R ag counter	OXTR ag confirm	V1R ag counter 3x
NS(=O)(=O)c1ccc(NCCCn2ccnc2)c([N+](=O)[O-])c1	-	.	-	.	-	.	.
COc1cc(OC)c(OC)cc1CCC(C)NCCC(c1ccccc1)c1ccccc1 (stereo not given)	-	.	21.7	.	-	-	-
OC(c1cc(C(F)(F)F)nc2c(Cl)cc(Cl)cc12)C1CCCCN1 (stereo not given)	-	-	23.1	-	-	-	-
CCCc1nnc(NC(=O)CN2C(=O)c3ccccc3C2=O)s1	-	-	-	-	-	.	.
COCCN=C1N[C@@H](c2cccc(C(F)(F)F)c2)C(C(=O)OC)=C(C)N1Cc1ccccc1	-	.	-	.	-	.	.
O[C@@H](c1cc(C(F)(F)F)nc2c(C(F)(F)F)cccc12)[C@H]1CCCCN1	-	.	-	.	-	.	.
CCOc1ccc(N=C2NC(=O)S/C2=C\c2ccc(Cl)cc2)cc1	-	-	-	-	-	.	.
COc1ccc(CNC(=O)c2cccnc2Sc2ccc(Cl)cc2)cc1	-	-	21.8	-	-	-	-
COCCn1c(SC(C)C(=O)Nc2ccc(N3CCOCC3)cc2)nnc1-c1ccncc1 (stereo not given)	-	.	-	.	-	.	.
CCCc1nnc(NC(=O)Cn2c(=O)sc3ccccc32)s1	-	-	21.0	-	-	-	-
COc1ccc(C(=O)NC(=S)NNC(=O)c2ccccc2O)cc1	-	.	-	.	-	.	.
Cc1[nH]c2ccccc2c1C(=O)CN1C(=O)NC(C)(c2ccc(Cl)cc2Cl)C1=O (stereo not given)	-	-	32.0	-	-	28.3	-
Cc1cc(C)n(-c2nc(Nc3ccccc3)nc(-n3nc(C)cc3C)n2)n1	-	-	-	-	-	.	.
COC(=O)C(NC(=O)c1ccccc1C)(Nc1ncc(S(=O)(=O)c2ccc([N+](=O)[O-])cc2)s1)C(F)(F)F (stereo not given)	-	-	25.7	-	-	-	-
OCCN1CCN(C2CCC(c3ccc(F)cc3)c3ccc(F)cc32)CC1 (stereo not given)	-	.	31.4	.	-	-	-
COCCNC(=S)N/N=C/c1ccc(N2CCOCC2)cc1	-	-	-	-	-	.	.
C/C(=N/O)c1cc(C(C)(C)C)c(O)c(C(C)(C)C)c1	-	-	20.6	-	-	-	-
O=C(Nc1ccc(Cl)c(Cl)c1)c1cccc(S(=O)(=O)NCc2cccnc2)c1	-	-	20.3	-	-	-	-
COc1ccc(CCNC(=O)CCCN2C(=O)C(c3ccccc3)Oc3cccnc32)cc1OC (stereo not given)	-	.	25.4	.	-	-	-
O=c1c2cc(NC(=S)NCCCN3CCC(Cc4ccccc4)CC3)ccc2nc2n1CCCCC2	-	-	19.9	-	-	-	-
CCCCCc1ccc(OCCCC[n+]2ccccc2)c(CCCCC)c1	-	-	-	-	-	.	.
Cc1ccc(NC(=S)NNc2ncc(C(F)(F)F)cc2Cl)c(C)c1	-	-	-	-	-	.	.
O=c1cc(-c2ccccc2Cl)oc2c(NS(=O)(=O)c3cc(Cl)cc(Cl)c3O)ccc(O)c12	-	-	27.9	-	-	-	-
Nc1ccc(Br)c2c1C(=O)c1ccccc1C2=O	-	-	33.6	-	-	-	-
CC(C)(C)c1ccc(/C=C2\CCn3c2nc2cc(C(=O)O)ccc2c3=O)cc1	-	.	-	.	-	.	.
Cn1cccc1P(=O)(c1cccn1C)c1cccn1C	-	-	30.8	-	-	-	-
CC(=O)c1ccc(OC(=O)c2ccc(Br)o2)cc1	-	-	-	-	-	.	.
Cc1ccc(CNC(=O)c2cccnc2Sc2cccc(Cl)c2)cc1	-	-	-	-	-	.	.
COc1ccccc1C(=O)NNC(=S)NC(=O)c1cc(OC)c(OC)c(OC)c1	-	-	21.1	-	-	-	-
